# Test results taken from ChEMBL document CHEMBL4038331 (J Med Chem, 2017).
# Calls of active or inactive are those of the source. The rule behind the calls is not given here.
# What was measured:
# [1] = tested on: Liver; assay: Increase in oligomycin-inhibited respiration in rat liver mitochondria after 5 mins in presence of succinate; type: functional
# Outline: (§1)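 Glutamate/malate (10/5 mM) or succinate (5 mM) was the substrate, with compound 2.5–10 μM for 5 min (state 2). ADP was added (125 nmol glutamate/malate; 75 nmol succinate), then oligomycin 2 μg/mL, then FCCP 1 μM. RCR and ADP/O were calculated. Seven experiments.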
# [2] = Antioxidant activity assessed as ABTS radical scavenging activity measured each minute for 15 mins by spectrophotometric analysis; type: functional
# Outline: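 ABTS•+ generated from 7 mM ABTS plus potassium persulfate, held 16 h dark at room temperature, then diluted in ethanol to absorbance 0.72 ± 0.02. Ethanolic test solutions (10–500 μM) were added to radical solution in triplicate. Inhibition was taken against an ethanol blank (100% radical), and IC50 was read from dose–response curves.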
# [3] = tested on: HepG2; assay: Antioxidant activity in human HepG2 cells assessed as reduction in FeSO4-induced cell toxicity at 100 uM preincubated for 1 hr followed by FeSO4 addition for 48 hrs by SRB assay; type: functional, cell-based
# Outline: (§2)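 HepG2 cells, grown in high-glucose DMEM with 10% FBS at 37 °C and 5% CO2, seeded at 2 × 10^4 cells/500 μL. Cells were preincubated with compound, then given 250 μM FeSO4 or 250 μM H2O2. Cell mass was read by SRB (fixed, stained, OD 540 nm) as % of untreated control. Four independent experiments.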
# [4] = tested on: HepG2; assay: Cytotoxicity against human HepG2 cells assessed as reduction in cell density at 0.5 to 100 uM after 48 hrs by SRB assay; type: cell-based; conditions: hepg2, 48 h
# [5] = tested on: HepG2; assay: Antioxidant activity in human HepG2 cells assessed as intracellular GSH content per ug of protein at 100 uM after 48 hrs by HPLC analysis (reference value: 17.81 nmol); type: functional
# [6] = tested on: Liver; assay: Induction of basal oxygen consumption under nonphosphorylative conditions in rat liver mitochondria after 5 mins in presence of succinate; type: functional; outline: as §1
# [7] = tested on: Liver; assay: Increase in oligomycin-inhibited respiration in rat liver mitochondria after 5 mins in presence of glutamate/malate; type: functional; outline: as §1
# [8] = Redox potential of compound in Ag/AgCl-NaCl containing phosphate buffer at 0.1 mM at pH 7.4 by cyclic voltammetric analysis
# Outline: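 Voltammetry used a glassy carbon working electrode, Pt counter and Ag/AgCl reference. Compound was at 0.1 mM final (10 mM ethanolic stock) in pH 7.4 potassium phosphate electrolyte.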
# [9] = tested on: HepG2; assay: Cytotoxicity against human HepG2 cells assessed as chromatin condensation at 100 uM after 48 hrs Hoechst 33342-staining based epifluorescence microscopic analysis; type: cell-based; conditions: hepg2, 48 h
# Outline: (§3)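 HepG2 cells on coverslips (8 × 10^4 cells/2 mL) were treated 48 h. In the last 30 min, cells were stained with TMRM (100 nM) and Hoechst 33342 (1 μg/mL) in HBSS pH 7.4 at 37 °C in the dark. Live cells were imaged by fluorescence microscopy, four random fields per well, three experiments.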
# [10] = tested on: Liver; assay: Drug uptake in rat liver intra-mitochondria at 1 uM in presence of succinate/valinomycin by TPP+-based electrode assay; type: ADME, tissue-based
# Outline: (§4)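 TPP+-selective electrode with rat liver mitochondria (0.5 mg/mL) in 120 mM KCl, 10 mM HEPES pH 7.2, 1 mM EGTA at 37 °C with rotenone 1.5 μM. Five 1 μM additions calibrated the electrode, then succinate 10 mM was added, then valinomycin 0.2 μg/mL. The accumulation ratio assumed a matrix volume of ~0.5 μL/mg with a binding correction.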
# [11] = Antioxidant activity assessed as GO radical scavenging activity measured for 30 mins in absence of light; type: functional
# Outline: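 Ethanolic GO• (5 mM stock) diluted to absorbance 1.00 ± 0.02 at 428 nm. Test solutions (5–75 μM in ethanol) were added in triplicate and read at 428 nm at room temperature. Inhibition was taken against an ethanol blank (100% radical).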
# [12] = Lipophilicity of compound in Ag/AgCl-NaCl containing PET membrane assessed as tranfer potential at pH 7; type: physicochemical
# Outline: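 Transfer across a liquid–liquid interface on a microporous PET membrane, with 1,6-dichlorohexane organic phase containing BTPPATPBCl. A gelled 2 mM BTPPACl + 2 mM NaCl reference was used, with 10 mM Tris-HCl pH 7.0 aqueous electrolyte.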
# [13] = tested on: Liver; assay: Antioxidant activity in rat liver mitochondria assessed as inhibition of ADP/FeSO4-induced lipid peroxidation at 5 uM preincubated for 5 mins followed by ADP/FeSO4 addition; type: functional
# Outline: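 Rat liver mitochondria (2 mg) in 100 mM KCl, 10 mM Tris-HCl pH 7.6, with glutamate/malate (5/2.5 mM) at 37 °C. After 5 min with compound (5 μM), peroxidation was started with ADP/0.1 mM FeSO4. The lag phase of O2 consumption was measured by Clark electrode and expressed as % of control. Six experiments.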
# [14] = tested on: Liver; assay: Drug uptake in rat liver extra-mitochondria at 1 uM in presence of succinate/valinomycin by TPP+-based electrode assay; type: ADME, tissue-based; outline: as §4
# [15] = Iron chelating activity in ammonium acetate buffer assessed as inhibition of [Fe(ferrozine)3]2+ formation at 100 uM at pH 6.7 measured after 10 mins by spectrophotometric analysis
# Outline: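 Ferrozine assay in ammonium acetate buffer pH 6.7. Compound (100 μM) plus ammonium iron(II) sulfate (20 μM) for 10 min, read at 562 nm. Ferrozine was added, incubated 10 min at 37 °C, and re-read at 562 nm. The first reading was subtracted, with a DMSO blank and EDTA = 100%. Three experiments.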
# [16] = tested on: Liver; assay: Decrease in oxidative phosphorylation efficiency in rat liver mitochondria assessed as reduction in respiratory control ratio after 5 mins in presence of glutamate/malate; type: functional; outline: as §1
# [17] = tested on: Liver; assay: Induction of basal oxygen consumption under nonphosphorylative conditions in rat liver mitochondria after 5 mins in presence of glutamate/malate; type: functional; outline: as §1
# [18] = tested on: Liver; assay: Induction of basal respiration in rat liver mitochondria measured 5 mins after ADP phosphorylation in presence of glutamate/malate; type: functional; outline: as §1
# [19] = tested on: Liver; assay: Induction of ADP-stimulated respiration in rat liver mitochondria after 5 mins in presence of succinate; type: functional; outline: as §1
# [20] = tested on: Liver; assay: Induction of ADP-stimulated respiration in rat liver mitochondria after 5 mins in presence of glutamate/malate; type: functional; outline: as §1
# [21] = tested on: HepG2; assay: Cytotoxicity against human HepG2 cells assessed as depletion of intracellular GSH content at 100 uM after 48 hrs by HPLC analysis; type: cell-based; conditions: hepg2, 48 h
# Outline: (§5)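 HepG2 cells (4 × 10^5 per 100 mm dish) were incubated 48 h, collected and stored at −80 °C in PBS. Reduced GSH was measured by reverse-phase HPLC with detection at 515 nm and expressed as nmol GSH/μg protein. Four experiments.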
# [22] = Antioxidant activity assessed as DPPH radical scavenging activity measured every minute for 45 mins; type: functional
# Outline: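 DPPH• ethanolic solution diluted to absorbance 0.72 ± 0.02 at 515 nm. Ethanolic test solutions (50–500 μM) were added in triplicate and read at 515 nm. Inhibition was taken against an ethanol blank (100% radical), and IC50 was read from dose–response curves.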
# [23] = tested on: Liver; assay: Decrease in oxidative phosphorylation efficiency in rat liver mitochondria assessed as reduction in coupling between ATP systhesis and oxygen consumption after 5 mins in presence of glutamate/malate; type: functional; outline: as §1
# [24] = tested on: Liver; assay: Induction of basal respiration in rat liver mitochondria measured 5 mins after ADP phosphorylation in presence of succinate; type: functional; outline: as §1
# [25] = tested on: Liver; assay: Decrease in oxidative phosphorylation efficiency in rat liver mitochondria assessed as reduction in coupling between ATP systhesis and oxygen consumption after 5 mins in presence of succinate; type: functional; outline: as §1
# [26] = tested on: Liver; assay: Ratio of drug level in rat liver intra-mitochondria to extra-mitochondria at 1 uM in presence of succinate/valinomycin by TPP+-based electrode assay; type: ADME, tissue-based; outline: as §4
# [27] = tested on: HepG2; assay: Antioxidant activity in human HepG2 cells assessed as reduction in H2O2-induced cell toxicity at 100 uM preincubated for 1 hr followed by H2O2 addition for 48 hrs by SRB assay; type: functional, cell-based; outline: as §2
# [28] = tested on: HepG2; assay: Cytotoxicity against human HepG2 cells assessed as mitochondrial depolarization at 100 uM after 48 hrs TMRM-staining based epifluorescence microscopic analysis; type: cell-based; conditions: hepg2, 48 h; outline: as §3
# [29] = tested on: HepG2; assay: Antioxidant activity in human HepG2 cells assessed as reduction in H2O2-induced cell toxicity at 2.5 uM preincubated for 1 hr followed by H2O2 addition for 48 hrs by SRB assay; type: functional, cell-based; outline: as §2
# [30] = tested on: Liver; assay: Induction of membrane hyperpolarization in rat liver mitochondria assessed as change in repolarization potential at 2.5 uM; type: functional
# Outline: (§6)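 Safranine (5 μM) fluorescence (ex 495/em 586 nm) at 25 °C. Rat liver mitochondria (0.5 mg/2 mL) were in 200 mM sucrose, 1 mM KH2PO4, 10 mM Tris pH 7.4, 10 μM EGTA with glutamate/malate or succinate, after 5 min with 2.5–10 μM. ADP 25 nmol depolarised, then FCCP 1 μM was added. A valinomycin calibration in K+-free medium was used, five experiments.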
# [31] = tested on: HepG2; assay: Cytotoxicity against human HepG2 cells assessed as reduction in cell density at >2.5 uM after 48 hrs by SRB assay; type: cell-based; conditions: hepg2, 48 h
# [32] = tested on: HepG2; assay: Antioxidant activity in human HepG2 cells assessed as reduction in FeSO4-induced cell toxicity at 2.5 uM preincubated for 1 hr followed by FeSO4 addition for 48 hrs by SRB assay; type: functional, cell-based; outline: as §2
# [33] = tested on: HepG2; assay: Cytotoxicity against human HepG2 cells assessed as depletion of intracellular GSH content at 2.5 uM after 48 hrs by HPLC analysis; type: cell-based; conditions: hepg2, 48 h; outline: as §5
# [34] = tested on: Liver; assay: Inhibition of ADP-induced membrane depolarization in succinate energized rat liver mitochondria at 5 uM preincubated for 5 mins followed by ADP addition measured by safranine-based spectrofluorometric analysis; type: functional, tissue-based; outline: as §6
# [35] = tested on: HepG2; assay: Cytotoxicity against human HepG2 cells assessed as chromatin condensation at 2.5 uM after 48 hrs Hoechst 33342-staining based epifluorescence microscopic analysis; type: cell-based; conditions: hepg2, 48 h; outline: as §3
# [36] = tested on: HepG2; assay: Cytotoxicity against human HepG2 cells assessed as mitochondrial depolarization at 2.5 uM after 48 hrs TMRM-staining based epifluorescence microscopic analysis; type: cell-based; conditions: hepg2, 48 h; outline: as §3
# [37] = tested on: HepG2; assay: Antioxidant activity in human HepG2 cells assessed as intracellular GSH content per ug of protein at 2.5 uM after 48 hrs by HPLC analysis (reference value: 17.81 nmol); type: functional
# [38] = species on record: Rattus norvegicus; assay: Inhibition of mPTP in energized rat liver mitochondria at 2.5 to 10 uM after 5 mins in presence of succinate by spectrophotometric analysis
# [39] = Induction of mPTP in energized rat liver mitochondria at 2.5 to 10 uM after 5 mins in presence of succinate by spectrophotometric analysis
Compound,Activity [1],IC50 [2],Activity [6],Activity [7],Activity [8],Drug uptake [10],IC50 [11],Activity [12],inhibition [13],Drug uptake [14],Activity [16],Activity [17],Activity [18],Activity [19],Activity [20],IC50 [22],Activity [23],Activity [24],Activity [25],Ratio [26],other results
CS(=O)(=O)[O-].O=C(/C=C/c1cc(O)c(O)c(O)c1)NCCCCCC[P+](c1ccccc1)(c1ccccc1)c1ccccc1,Dose-dependent effect,12.2 µM,Dose-dependent effect,Dose-dependent effect,0.034 V,2 mM,3.1 µM,0.498 V,Active,2.4 µM,Dose-dependent effect,Dose-dependent effect,Dose-dependent effect,Dose-dependent effect,Dose-dependent effect,19 µM,Dose-dependent effect,Dose-dependent effect,Dose-dependent effect,2100,inhibition [3]: Active; Activity [4]: Non-Toxic; Activity [5]: 26.94 nmol; Activity [9]: Non-Toxic; inhibition [15]: Active; Activity [21]: Non-Toxic; inhibition [27]: Active; Activity [28]: Non-Toxic
CS(=O)(=O)[O-].O=C(/C=C/c1ccc(O)c(O)c1)NCCCCCCCCCC[P+](c1ccccc1)(c1ccccc1)c1ccccc1,Dose-dependent effect,23.5 µM,Dose-dependent effect,Dose-dependent effect,0.174 V,4.7 mM,2.7 µM,0.291 V,Active,1.9 µM,Dose-dependent effect,Dose-dependent effect,Dose-dependent effect,Dose-dependent effect,Dose-dependent effect,25.9 µM,Dose-dependent effect,Dose-dependent effect,Dose-dependent effect,2700,inhibition [29]: Active; Activity [30]: 10 mV; Activity [31]: Toxic; inhibition [32]: Active; Activity [33]: Non-Toxic; inhibition [34]: Active; Activity [35]: Non-Toxic; Activity [36]: Non-Toxic; Activity [37]: 20.85 nmol; inhibition [38]: Active; Activity [39]: Non-Toxic
